From ChEMBL document CHEMBL4354843, “Structure-Based Design of a Potent and Selective Covalent Inhibitor for SRC Kinase That Targets a P-Loop Cysteine” (J Med Chem, 2020) come the findings set out here.

What is called IC50 is the concentration that gives 50% inhibition.

Assay [1] deals with BDNF/NT-3 growth factors receptor (Homo sapiens) (UniProt Q16620). The assay is described as follows: Binding affinity to wild-type human partial length TRKB (Q547 to G838 residues) expressed in mammalian expression system assessed as residual binding level at 1 uM by Kinomescan method relative to control.
Assay [2] has as its target Cyclin-dependent kinase 5 (Homo sapiens) (UniProt Q00535). The assay is described as follows: Binding affinity to wild-type human full length CDK5 (M1 to P292 residues) expressed in bacterial expression system assessed as residual binding level at 1 uM by Kinomescan method relative to control. In outline:
(§1)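 Active-site-directed KinomeScan competition binding panel covering 468 kinases, compound tested at 1 μM. Each readout is the kinase signal remaining with compound, expressed as a percentage of the DMSO control. […]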

The target in assay [3] is Phosphatidylinositol 3-kinase catalytic subunit type 3 (Homo sapiens) (UniProt Q8NEB9). Briefly: Binding affinity to wild-type human partial length VPS34 (S282 to H879 residues) expressed in mammalian expression system assessed as residual binding level at 1 uM by Kinomescan method relative to control. In outline: (§2)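 Active site-directed competition binding panel (KinomeScan, 468 kinases). Test compound at 1 μM. Read-out is kinase binding remaining versus DMSO control, expressed as percent of control. Scores above 35% are treated as weak binding.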

In assay [4] the test system is ALK tyrosine kinase receptor (Homo sapiens), Q9UM73 [C1156Y]. Briefly: Binding affinity to wild-type human partial length ALK C1156Y mutant (I1088 to E1409 residues) expressed in mammalian expression system assessed as residual binding level at 1 uM by Kinomescan method relative to control.
The target in assay [5] is Ephrin type-A receptor 1 (Homo sapiens) (UniProt P21709). The assay is described as follows: Binding affinity to wild-type human partial length EPHA1 (V588 to I913 residues) expressed in bacterial expression system assessed as residual binding level at 1 uM by Kinomescan method relative to control.
The target of assay [6] is Serine/threonine-protein kinase 33 (Homo sapiens) (UniProt Q9BYT3). The assay is described as follows: Binding affinity to wild-type human full length STK33 (M1 to L514 residues) expressed in bacterial expression system assessed as residual binding level at 1 uM by Kinomescan method relative to control.
The target in assay [7] is Tyrosine-protein kinase Blk (Homo sapiens) (UniProt P51451). The assay is described as follows: Binding affinity to wild-type human partial length BLK (G211 to L503 residues) expressed in bacterial expression system assessed as residual binding level at 1 uM by Kinomescan method relative to control. In outline:
(§3)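 KinomeScan, an active site-directed competition binding panel of 468 kinases. The test compound was at 1 μM. The readout is remaining kinase binding as a percentage of the DMSO control. Scores above 35% were treated as weak binding and not listed.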

For assay [8], the system named is Mast/stem cell growth factor receptor Kit (Homo sapiens), P10721 [D816V]. The assay is described as follows: Binding affinity to human partial length KIT D816V mutant (I571 to D952 residues) expressed in bacterial expression system assessed as residual binding level at 1 uM by Kinomescan method relative to control. In outline:
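KinomeScan active site-directed competition binding panel (468 kinases), compound tested at 1 μM. Result expressed as remaining kinase signal versus DMSO control (percent of control).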

Assay [9] concerns the target Aurora kinase C (Homo sapiens) (UniProt Q9UQB9). Briefly: Binding affinity to wild-type human full length AURKC (M1 to S275 residues) expressed in bacterial expression system assessed as residual binding level at 1 uM by Kinomescan method relative to control. In outline: as §3
Assay [10] has as its target Serine/threonine-protein kinase pim-1 (Homo sapiens) (UniProt P11309). The assay is described as follows: Binding affinity to wild-type human partial length PIM1 (A15 to K313 residues) expressed in bacterial expression system assessed as residual binding level at 1 uM by Kinomescan method relative to control.
For assay [11], the target named is Inhibitor of nuclear factor kappa-B kinase subunit alpha (Homo sapiens) (UniProt O15111). The assay is described as follows: Binding affinity to wild-type human full length IKK-alpha (M1 to E745 residues) expressed in mammalian expression system assessed as residual binding level at 1 uM by Kinomescan method relative to control. In outline:
as §1

Assay [12] concerns the target Mitogen-activated protein kinase kinase kinase 9 (Homo sapiens) (UniProt P80192). The assay is described as follows: Binding affinity to wild-type human partial length MLK1 (V88 to W426 residues) expressed in bacterial expression system assessed as residual binding level at 1 uM by Kinomescan method relative to control.
The target in assay [13] is Eukaryotic translation initiation factor 2-alpha kinase 1 (Homo sapiens) (UniProt Q9BQI3). Briefly: Binding affinity to wild-type human partial length EIF2AK1 (Q147 to E603 residues) expressed in mammalian expression system assessed as residual binding level at 1 uM by Kinomescan method relative to control.
Assay [14] concerns the target Phosphatidylinositol 5-phosphate 4-kinase type-2 gamma (Homo sapiens) (UniProt Q8TBX8). Briefly: Binding affinity to wild-type human partial length PIP5K2C (M1 to A421 residues) expressed in mammalian expression system assessed as residual binding level at 1 uM by Kinomescan method relative to control.
The target of assay [15] is Serine/threonine-protein kinase TBK1 (Homo sapiens) (UniProt Q9UHD2). The assay is described as follows: Binding affinity to wild-type human full length TBK1 (M1 to L729 residues) expressed in mammalian expression system assessed as residual binding level at 1 uM by Kinomescan method relative to control. In outline:
as §3

For assay [16], the target named is Serine/threonine-protein kinase SIK1 (Homo sapiens) (UniProt P57059). Briefly: Binding affinity to wild-type human partial length SIK (M1 to Y304 residues) expressed in bacterial expression system assessed as residual binding level at 1 uM by Kinomescan method relative to control. In outline:
as §2

A further assay deals with HCC827. Briefly: Antiproliferative activity against human HCC827 cells assessed as reduction in cell viability incubated for 72 hrs by cell-titer glo assay. The settings on record: HCC827, 72 h.
Assay [17] has as its target Serine/threonine-protein kinase NIM1 (Homo sapiens) (UniProt Q8IY84). The assay is described as follows: Binding affinity to wild-type human partial length NIM1 (Q44 to N355 residues) expressed in mammalian expression system assessed as residual binding level at 1 uM by Kinomescan method relative to control.
Assay [18] deals with Dual specificity mitogen-activated protein kinase kinase 5 (Homo sapiens) (UniProt Q13163). Briefly: Binding affinity to wild-type human partial length MEK5 (L98 to P448 residues) expressed in mammalian expression system assessed as residual binding level at 1 uM by Kinomescan method relative to control. In outline: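 Active-site-directed competition binding panel of 468 kinases (KinomeScan), compound at 1 μM. The read-out is kinase remaining bound, given as a percentage of the DMSO control. […]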

Assay [19] addresses Homeodomain-interacting protein kinase 4 (Homo sapiens) (UniProt Q8NE63). Briefly: Binding affinity to wild-type human partial length HIPK4 (M1 to V384 residues) expressed in bacterial expression system assessed as residual binding level at 1 uM by Kinomescan method relative to control.
For assay [20], the target named is Serine/threonine-protein kinase Nek6 (Homo sapiens) (UniProt Q9HC98). The assay is described as follows: Binding affinity to wild-type human full length NEK6 (M8 to T313 residues) expressed in bacterial expression system assessed as residual binding level at 1 uM by Kinomescan method relative to control. In outline:
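Active-site-directed competition binding panel (KinomeScan) covering 468 kinases. Test agent was screened at 1 μM. The read-out is the remaining kinase signal expressed relative to a DMSO control. Scores above 35%, taken as weak binding, were not reported.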

On to `C=CC(=O)Nc1ccccc1Nc1nc(Nc2ccc(N3CCN(C)CC3)cc2)ncc1C(=O)Nc1c(C)cccc1Cl`, for which the Activity came to 100% in assay [1]; 100% in [2]; 98% in assay [3]; 99% in assay [4]; 100% in assay [5]; 100% in assay [6]. Also, the Activity in assay [7] came out at 0.15%; in assay [8], 100%; in [9] it was 98%; in assay [10], 100%; in assay [11] it was 100%; in assay [12], 100%. Also, the Activity was 100% in [13]; 100% in assay [14]; 70% in [15]; 1% in assay [16]; 100% in assay [17]; 81% in [18]. Besides, the Activity in assay [19] and in assay [20] was 100% throughout. In addition, the IC50 in the assay with HCC827 came out at 500 nM.
